Calls of active or inactive are those of the source. The rule behind the calls is not given here.
Assays:
Beta-secretase 1 [1] = molecular target: T1, Beta-secretase 1 (Homo sapiens, UniProt P56817); assay: Inhibition of BACE1 in human SH-SY5Y cells harboring wild type APP695 assessed as increase in alphaCTF level at 3 uM by Western blot method relative to chloroquine; assay type: cell-based
Summary of the method: (§1)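 APP C-terminal fragments (αCTFs and AICD) were detected by Western blot and scored as band intensity. Compounds were tested at 1, 3 and 10 µM.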

Beta-secretase 1 [2] = molecular target: T1, Beta-secretase 1; assay: Inhibition of BACE1 in human SH-SY5Y cells harboring wild type APP695 assessed as reduction in amyloid beta (1 to 40) level after 24 hrs by ELISA method; assay type: cell-based
Summary of the method: (§2)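 Aβ1-40 and Aβ1-42 levels were measured by ELISA in APPwt-expressing SH-SY5Y cells after compound treatment.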

Beta-secretase 1 [3] = molecular target: T1, Beta-secretase 1; assay: Inhibition of BACE1 in human SH-SY5Y cells harboring wild type APP695 assessed as increase in AICD level at 3 uM by Western blot method relative to chloroquine; assay type: cell-based; summary of the method: as §1
Beta-secretase 1 [4] = molecular target: T1, Beta-secretase 1; assay: Inhibition of BACE1 in human SH-SY5Y cells harboring wild type APP695 assessed as reduction in amyloid beta (1 to 42) level up to 5 uM after 24 hrs by ELISA; assay type: cell-based; summary of the method: as §2
Beta-secretase 1 [5] = molecular target: T1, Beta-secretase 1; assay: Inhibition of BACE1 in human SH-SY5Y cells harboring wild type APP695 assessed as accumulation of APP-CTF level up to 5 uM after 24 hrs by ELISA; assay type: cell-based
Beta-secretase 1 [6] = molecular target: T1, Beta-secretase 1; assay: Inhibition of BACE1 in human SH-SY5Y cells harboring wild type APP695 assessed as reduction in sAPPbeta level up to 5 uM after 24 hrs by DAPI staining based electro-chemiluminescence immunoassay; assay type: cell-based
Beta-secretase 1 [7] = molecular target: T1, Beta-secretase 1; assay: Inhibition of BACE1 in human SH-SY5Y cells harboring wild type APP695 assessed as accumulation of AICD level up to 5 uM after 24 hrs by ELISA; assay type: cell-based
Primary neuron [8] = assay: Inhibition of autophagy in C57BL6 mouse primary neuronal cells assessed as increase in p62 expression up to 5 uM after 24 hrs in presence of autophagic inhibitor BafA1 by DAPI staining based immunofluorescence assay; assay type: functional
Summary of the method: (§3)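 Cells were co-treated with compound and the autophagic flux inhibitor bafilomycin A1. p62 and LC3 accumulation were then assessed in SY5Y-APPwt cells and primary neurons.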

Beta-secretase 1 [9] = molecular target: T1, Beta-secretase 1; assay: Inhibition of BACE1 in human SH-SY5Y cells harboring wild type APP695 assessed as reduction in amyloid beta (1 to 40) level up to 5 uM after 24 hrs by ELISA; assay type: cell-based; summary of the method: as §2
SH-SY5Y [10] = assay: Inhibition of autophagy in human SH-SY5Y cells harboring wild type APP695 assessed as increase in lipidation of LC3-1 to LC3-2 up to 5 uM after 24 hrs in presence of autophagic inhibitor BafA1 by DAPI staining based immunofluorescence assay; assay type: functional, cell-based; summary of the method: as §3
Beta-secretase 1 [11] = molecular target: T1, Beta-secretase 1; assay: Inhibition of BACE1 in human SH-SY5Y cells harboring wild type APP695 assessed as increase in AICD level at 3 uM by Western blot method relative to untreated control; assay type: cell-based; summary of the method: as §1
SH-SY5Y [12] = assay: Inhibition of autophagy in human SH-SY5Y cells harboring wild type APP695 assessed as increase in p62 expression up to 5 uM after 24 hrs in presence of autophagic inhibitor BafA1 by DAPI staining based immunofluorescence assay; assay type: functional, cell-based; summary of the method: as §3
Primary neuron [13] = assay: Inhibition of autophagy in C57BL6 mouse primary neuronal cells assessed as increase in lipidation of LC3-1 to LC3-2 at 3 uM after 24 hrs by DAPI staining based immunofluorescence assay; assay type: functional
Summary of the method: (§4)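 Autophagy markers were quantified against control: p62 expression and lipidation of LC3-I into LC3-II. Accumulation of p62- and LC3-positive vesicles was scored by immunofluorescence. This was done in SY5Y-APPwt cells and primary neurons.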

[14] = molecular target: Beta-secretase 1 (Mus musculus) (UniProt P56818); assay: Inhibition of BACE1 in C57BL6 mouse primary neuronal cells assessed as accumulation of AICD level up to 5 uM after 24 hrs by DAPI staining based immunofluorescence assay
Beta-secretase 1 (Mus musculus), sequence (P56818 whole entry): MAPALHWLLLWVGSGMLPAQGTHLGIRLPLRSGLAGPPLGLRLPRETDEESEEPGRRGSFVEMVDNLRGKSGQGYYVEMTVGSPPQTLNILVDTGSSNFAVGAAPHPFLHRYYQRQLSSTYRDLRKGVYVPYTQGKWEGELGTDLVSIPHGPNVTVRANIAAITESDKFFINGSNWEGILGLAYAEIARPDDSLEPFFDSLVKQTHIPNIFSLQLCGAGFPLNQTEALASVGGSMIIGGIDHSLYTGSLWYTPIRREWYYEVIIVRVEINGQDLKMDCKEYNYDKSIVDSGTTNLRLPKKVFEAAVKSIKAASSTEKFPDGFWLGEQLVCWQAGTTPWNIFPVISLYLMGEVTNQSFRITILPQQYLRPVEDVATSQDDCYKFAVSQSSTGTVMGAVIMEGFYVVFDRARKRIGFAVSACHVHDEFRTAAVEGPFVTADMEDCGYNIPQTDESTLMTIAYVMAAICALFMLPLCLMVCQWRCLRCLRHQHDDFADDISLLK

SH-SY5Y [15] = assay: Inhibition of alpha secretase in human SH-SY5Y cells harboring wild type APP695 assessed as increase in sAPPalpha level up to 5 uM after 24 hrs by DAPI staining based electro-chemiluminescence immunoassay; assay type: cell-based
Primary neuron [16] = assay: Inhibition of autophagy in C57BL6 mouse primary neuronal cells assessed as increase in lipidation of LC3-1 to LC3-2 up to 5 uM after 24 hrs in presence of autophagic inhibitor BafA1 by DAPI staining based immunofluorescence assay; assay type: functional; summary of the method: as §3
SH-SY5Y [17] = assay: Cytotoxicity against human SH-SY5Y cells harboring wild type APP695 assessed as reduction in cell viability after 24 hrs by LDH assay; assay type: cell-based
Primary neuron [18] = assay: Inhibition of autophagy in C57BL6 mouse primary neuronal cells assessed as increase in p62 expression at 3 uM after 24 hrs by DAPI staining based immunofluorescence assay; assay type: functional; summary of the method: as §4
[19] = molecular target: Beta-secretase 1 (Mus musculus) (UniProt P56818); assay: Inhibition of BACE1 in C57BL6 mouse primary neuronal cells assessed as increase in mature APP level at 3 to 5 uM after 24 hrs by DAPI staining based immunofluorescence assay relative to control; set-up: scale not given: the % may be the effect or the level left
SH-SY5Y [20] = assay: Inhibition of autophagy in human SH-SY5Y cells harboring wild type APP695 assessed as increase in p62 expression at 5 uM after 24 hrs by DAPI staining based immunofluorescence assay relative to control; assay type: functional; set-up: scale not given: the % may be the effect or the level left; summary of the method: as §4
[21] = molecular target: Beta-secretase 1 (Mus musculus) (UniProt P56818); assay: Inhibition of BACE1 in C57BL6 mouse primary neuronal cells assessed as accumulation of APP-CTF level up to 5 uM after 24 hrs by DAPI staining based immunofluorescence assay
Beta-secretase 1 [22] = molecular target: T1, Beta-secretase 1; assay: Inhibition of recombinant human BACE1 at 10 uM using Mca-S-E-[…]-L-D-AEF-R-K(Dnp)-R-R-NH2 as substrate after 60 mins by fluorescence assay relative to control
Summary of the method: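 BACE-1 enzymatic activity was followed by cleavage of the fluorogenic peptide Mca-S-E-V-N-L-D-AE-F-R-K(Dnp)-R-R-NH2.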

Beta-secretase 1 [23] = molecular target: T1, Beta-secretase 1; assay: Inhibition of BACE1 in human SH-SY5Y cells harboring wild type APP695 assessed as increase in alphaCTF level at 3 uM by Western blot method relative to untreated control; assay type: cell-based; summary of the method: as §1
[24] = Cytotoxicity against C57BL6 mouse primary neuronal cells assessed as reduction in cell viability after 24 hrs by LDH assay; assay type: cell-based; settings: primary neuron
Beta-secretase 1 [25] = molecular target: T1, Beta-secretase 1; assay: Inhibition of BACE1 in human SH-SY5Y cells harboring wild type APP695 assessed as increase in mature APP level at 5 uM after 24 hrs by ELISA relative to control; assay type: cell-based; set-up: scale not given: the % may be the effect or the level left; settings: in the assay text read “by Western blot” for “by ELISA”
Summary of the method: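 Full-length APP was resolved and detected with APP-C17 antiserum as two bands. The 110 kDa band is the immature, neosynthesized form and the 115 kDa band is the mature, glycosylated form. Both bands were quantified against the control condition. This was done in SH-SY5Y-APPwt cells and in primary neuronal cultures.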

SH-SY5Y [26] = assay: Inhibition of autophagy in human SH-SY5Y cells harboring wild type APP695 assessed as increase in lipidation of LC3-1 to LC3-2 at 5 uM after 24 hrs by DAPI staining based immunofluorescence assay relative to control; assay type: functional; set-up: scale not given: the % may be the effect or the level left
Summary of the method: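 SY5Y-APPwt cells treated at 5 µM alongside untreated control. LC3-I to LC3-II lipidation quantified from western blot bands. LC3- and p62-positive vesicles scored inside cells by immunofluorescence.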

T1 sequence (P56817 whole entry, the tested form may be a part): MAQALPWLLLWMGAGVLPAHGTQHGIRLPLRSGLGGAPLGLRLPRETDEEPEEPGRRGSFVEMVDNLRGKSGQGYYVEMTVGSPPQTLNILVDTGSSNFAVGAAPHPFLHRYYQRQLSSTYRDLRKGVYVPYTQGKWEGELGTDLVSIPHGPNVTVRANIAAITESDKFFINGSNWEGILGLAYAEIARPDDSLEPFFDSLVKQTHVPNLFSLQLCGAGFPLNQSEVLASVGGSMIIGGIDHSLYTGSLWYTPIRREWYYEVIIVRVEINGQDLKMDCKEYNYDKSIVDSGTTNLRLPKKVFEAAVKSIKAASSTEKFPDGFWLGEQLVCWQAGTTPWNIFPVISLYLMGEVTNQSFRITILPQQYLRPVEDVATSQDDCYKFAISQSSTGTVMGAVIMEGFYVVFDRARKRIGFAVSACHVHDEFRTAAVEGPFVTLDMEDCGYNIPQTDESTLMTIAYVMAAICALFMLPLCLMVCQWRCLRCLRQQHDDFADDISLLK

Question: For `CN(C)Cc1ccc(-c2ccc(NCCCN3CCCCC3)c(OCCN3CCCCC3)c2)cc1`, which fold change (FC) (Beta-secretase 1 [1]) is on record?
Answer: 2.1

Question: And the IC50 (Beta-secretase 1 [2])?
Answer: 1500 nM

Question: What about the fold change (FC) (Beta-secretase 1 [3]) of the same molecule?
Answer: 2.5

Question: Which fold change (FC) (Beta-secretase 1 [1]) does the source give for `CN1CCN(Cc2ccccc2-c2ccc(NCCCN3CCCCC3)c(OCCN3CCCCC3)c2)CC1` here?
Answer: 5.1

Question: What about the IC50 (Beta-secretase 1 [2]) of the same molecule?
Answer: 2600 nM

Question: What about the fold change (FC) (Beta-secretase 1 [3]) of the same molecule?
Answer: 3.7

Question: With `CN(C)Cc1ccccc1-c1ccc(NCCCN2CCCCC2)c(OCCN2CCCCC2)c1` as the molecule, how does the inhibition (Beta-secretase 1 [4]) read?
Answer: Active

Question: And the inhibition (Beta-secretase 1 [5])?
Answer: Active

Question: What about the inhibition (Beta-secretase 1 [6]) of the same molecule?
Answer: Active

Question: And the inhibition (Beta-secretase 1 [7])?
Answer: Active

Question: And the inhibition (Primary neuron [8])?
Answer: Active

Question: What about the inhibition (Beta-secretase 1 [9]) of the same molecule?
Answer: Active

Question: What about the inhibition (SH-SY5Y [10]) of the same molecule?
Answer: Active

Question: What about the fold change (FC) (Beta-secretase 1 [11]) of the same molecule?
Answer: 40

Question: And the inhibition (SH-SY5Y [12])?
Answer: Active

Question: What about the inhibition (Primary neuron [13]) of the same molecule?
Answer: Active

Question: And the inhibition [14]?
Answer: Active

Question: And the inhibition (SH-SY5Y [15])?
Answer: Active

Question: And the inhibition (Primary neuron [16])?
Answer: Active

Question: And the fold change (FC) (Beta-secretase 1 [1])?
Answer: 6.4

Question: What about the Activity (SH-SY5Y [17]) of the same molecule?
Answer: Non-Toxic

Question: What about the inhibition (Primary neuron [18]) of the same molecule?
Answer: Active

Question: What about the IC50 (Beta-secretase 1 [2]) of the same molecule?
Answer: 2800 nM

Question: What about the Activity [19] of the same molecule?
Answer: 130%

Question: And the Activity (SH-SY5Y [20])?
Answer: 476%

Question: And the inhibition [21]?
Answer: Active

Question: What about the inhibition (Beta-secretase 1 [22]) of the same molecule?
Answer: < 10%

Question: And the fold change (FC) (Beta-secretase 1 [23])?
Answer: 30

Question: What about the Activity [24] of the same molecule?
Answer: Non-Toxic

Question: What about the fold change (FC) (Beta-secretase 1 [3]) of the same molecule?
Answer: 3.6

Question: What about the Activity (Beta-secretase 1 [25]) of the same molecule?
Answer: 221%

Question: And the Activity (SH-SY5Y [26])?
Answer: 591%

Question: Which fold change (FC) (Beta-secretase 1 [1]) does the source give for `c1ccc(-c2ccc(NCCCN3CCCCC3)c(OCCN3CCCCC3)c2)c(CN2CCCCC2)c1` here?
Answer: 4.3

Question: And the IC50 (Beta-secretase 1 [2])?
Answer: 2600 nM

Question: What about the fold change (FC) (Beta-secretase 1 [3]) of the same molecule?
Answer: 2.7

Question: With `Oc1c(CN2CCCC2)cc(Nc2ccnc3cc(Cl)ccc23)cc1CN1CCCC1` as the molecule, how does the fold change (FC) (Beta-secretase 1 [1]) read?
Answer: 2.1

Question: What about the IC50 (Beta-secretase 1 [2]) of the same molecule?
Answer: 5100 nM

Question: And the fold change (FC) (Beta-secretase 1 [3])?
Answer: 2.5

Question: With `c1cc(CN2CCCCC2)cc(-c2ccc(NCCCN3CCCCC3)c(OCCN3CCCCC3)c2)c1` as the molecule, how does the fold change (FC) (Beta-secretase 1 [1]) read?
Answer: 3.3

Question: What about the IC50 (Beta-secretase 1 [2]) of the same molecule?
Answer: 4300 nM

Question: And the fold change (FC) (Beta-secretase 1 [3])?
Answer: 2.6

Question: With `CN(C)Cc1ccccc1-c1ccc(NCCCN2CCCCC2)c(OCCCN2CCCCC2)c1` as the molecule, how does the fold change (FC) (Beta-secretase 1 [11]) read?
Answer: 30

Question: And the fold change (FC) (Beta-secretase 1 [1])?
Answer: 4.5

Question: And the IC50 (Beta-secretase 1 [2])?
Answer: 2100 nM

Question: What about the fold change (FC) (Beta-secretase 1 [23]) of the same molecule?
Answer: 50

Question: And the fold change (FC) (Beta-secretase 1 [3])?
Answer: 5.1

Question: What does the source list for `CN(C)Cc1ccccc1-c1ccc(NCCCN2CCCCC2)cc1`?
Answer: fold change (FC) (Beta-secretase 1 [1]): 0.9; IC50 (Beta-secretase 1 [2]): 3900 nM; fold change (FC) (Beta-secretase 1 [3]): 0.8

Question: Which fold change (FC) (Beta-secretase 1 [1]) does the source give for `CC(C)CN(CCCN1CCN(CCCNc2nc3ccccc3[nH]2)CC1)CC(C)C` here?
Answer: 1.3

Question: And the IC50 (Beta-secretase 1 [2])?
Answer: 1700 nM

Question: What about the fold change (FC) (Beta-secretase 1 [3]) of the same molecule?
Answer: 1.8

Question: What does the source list for `c1ccc(-c2ccc(NCCCN3CCCCC3)c(OCCN3CCCCC3)c2)c(CN2CCOCC2)c1`?
Answer: fold change (FC) (Beta-secretase 1 [1]): 3.1; IC50 (Beta-secretase 1 [2]): 2800 nM; fold change (FC) (Beta-secretase 1 [3]): 1.7
